Results from ChEMBL document CHEMBL2412973, “Design, synthesis, and anti-tumor activities of novel triphenylethylene-coumarin hybrids, and their interactions with Ct-DNA” (Bioorg Med Chem Lett, 2013).
The source made the active and inactive calls. The calls are words filed in the database; no cut-off is given here.

How the values were obtained:
MCF7 = assay: Antiproliferative activity against human MCF7 cells after 48 hrs by MTT assay; format: functional, cell-based; conditions: MCF7, 48 h
A549 = assay: Antiproliferative activity against human A549 cells after 48 hrs by MTT assay; format: functional, cell-based; conditions: A549, 48 h
K562 = assay: Antiproliferative activity against human K562 cells after 48 hrs by MTT assay; format: functional, cell-based; conditions: K562, 48 h
DNA [1] = assay: Binding affinity to calf thymus DNA in phosphate buffer at pH 7.4 assessed as intercalation in DNA at 20 uM after 10 mins by circular dichroism method; format: nucleic-acid assay; conditions: Bos taurus
In short: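 CD spectra of Ct-DNA (5.0×10^-5 M) with and without compound (2.0×10^-5 M) recorded in 10 mM phosphate buffer pH 7.4 containing 50 mM NaCl and 4% DMSO at 25 °C.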

DNA [2] = assay: Binding affinity to calf thymus DNA in phosphate buffer at pH 7.4 assessed as hypochromic effect at 1.0 x 10^-5 M by UV-visible spectroscopy; format: nucleic-acid assay; conditions: Bos taurus
In short: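 Compound at 1.0×10^-5 M titrated with Ct-DNA (0–180 μM) in 10 mM phosphate buffer pH 7.4, 50 mM NaCl, 4% DMSO, 25 °C; UV-Vis absorption change at absorption maximum, hypochromicity percentage derived, binding fitted.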

DNA [3] = assay: Binding affinity to calf thymus DNA in phosphate buffer at pH 7.4 assessed as change in melting temperature at 5 uM after 10 mins by thermal denaturation method; format: nucleic-acid assay; conditions: Bos taurus
In short: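 Thermal denaturation: Ct-DNA 5.0×10^-5 M with or without compound at 5.0×10^-6 M, phosphate buffer (1 mM, pH 7.4) with 5 mM NaCl and 4% DMSO; melting curves recorded, Tm taken as temperature at which half the DNA melts; ΔTm relative to free Ct-DNA.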

Bel-7402 = assay: Antiproliferative activity against human Bel7402 cells after 48 hrs by MTT assay; format: functional, cell-based; conditions: Bel-7402, 48 h
DNA [4] = assay: Binding affinity to calf thymus DNA in phosphate buffer at pH 7.4 at 5 uM after 10 mins by fluorescence spectroscopy; format: nucleic-acid assay; conditions: Bos taurus
In short: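 Compound at 5.0×10^-6 M, excited at 329–336 nm depending on compound, titrated with Ct-DNA (0–90 μM) in 10 mM phosphate buffer pH 7.4, 50 mM NaCl, 4% DMSO, 25 °C; emission near 455 nm; F/F0 plotted against DNA concentration, Stern-Volmer analysis gives binding efficiency.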

HL-60 = assay: Antiproliferative activity against human HL60 cells after 48 hrs by MTT assay; format: functional, cell-based; conditions: HL-60, 48 h
[5] = Cytotoxicity against mouse Osteoblasts at 1 uM after 48 hrs by MTT assay; format: cell-based; conditions: osteoblast
In short: (§1)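 Primary osteoblasts isolated from newborn mouse skull, exposed to compound for 48 h; cell death measured by MTT; % cytotoxicity versus untreated cells, mean ± SEM of six replicates, significance by p-value.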

[6] = Cytotoxicity against mouse Osteoblasts at 100 uM after 48 hrs by MTT assay; format: cell-based; conditions: osteoblast; in short: as §1
[7] = Cytotoxicity against mouse Osteoblasts at 20 uM after 48 hrs by MTT assay; format: cell-based; conditions: osteoblast; in short: as §1
[8] = Cytotoxicity against mouse Osteoblasts at 10 uM after 48 hrs by MTT assay; format: cell-based; conditions: osteoblast; in short: as §1
[9] = Cytotoxicity against mouse Osteoblasts at 40 uM after 48 hrs by MTT assay; format: cell-based; conditions: osteoblast; in short: as §1

Row | Compound | IC50 (MCF7) [µM] | IC50 (A549) [µM] | IC50 (K562) [µM] | Activity (DNA [1]) | Activity (DNA [2]) [%] | ΔTm (DNA [3]) [°C] | IC50 (Bel-7402) [µM] | Activity (DNA [4]) | IC50 (HL-60) [µM] | Activity [5] [%] | Activity [6] [%] | Activity [7] [%] | Activity [8] [%] | Activity [9] [%]
1 | O=c1oc2cc(OCCN3CCCC3)ccc2c(-c2ccc(OCCN3CCCC3)cc2)c1-c1ccc(OCCN2CCCC2)cc1 | 92.8 | 86.3 | 75.3 | – | – | – | – | – | – | – | – | – | – | –
2 | O=c1oc2cc(OCCN3CCCCC3)ccc2c(-c2ccc(OCCN3CCCCC3)cc2)c1-c1ccc(OCCN2CCCCC2)cc1 | 48.2 | 56.3 | 39.4 | Active | 25 | 8.8 | – | 3.16 ×10⁴ /M | – | – | – | – | – | –
3 | O=c1oc2cc(OCCN3CCOCC3)ccc2c(-c2ccc(O)cc2)c1-c1ccccc1 | > 100 | 94.1 | > 100 | – | – | – | – | – | – | – | – | – | – | –
4 | O=c1oc2cc(O)ccc2c(-c2ccc(O)cc2)c1-c1ccccc1 | > 100 | > 100 | > 100 | inactive | 8 | 1.1 | – | 5.41 ×10² /M | – | – | – | – | – | –
5 | O=c1oc2cc(OCCN3CCCCC3)ccc2c(-c2ccc(O)cc2)c1-c1ccccc1 | 86.6 | 91.2 | 81.2 | – | – | – | – | – | – | – | – | – | – | –
6 | O=c1oc2cc(O)ccc2c(-c2ccc(O)cc2)c1-c1ccc(O)cc1 | > 100 | > 100 | > 100 | – | – | – | – | – | – | – | – | – | – | –
7 | O=c1oc2cc(OCCN3CCOCC3)ccc2c(-c2ccc(OCCN3CCOCC3)cc2)c1-c1ccc(OCCN2CCOCC2)cc1 | > 100 | > 100 | > 100 | – | – | – | – | – | – | – | – | – | – | –
8 | CC/C(=C(\c1ccccc1)c1ccc(OCCN(C)C)cc1)c1ccccc1 [TAMOXIFEN] | 13.5 | – | – | – | – | – | – | – | – | – | – | – | – | –
9 | O=c1oc2cc(OCCN3CCCC3)ccc2c(-c2ccc(O)cc2)c1-c1ccccc1 | 50 | 54.3 | 44.5 | – | – | – | – | – | – | – | – | – | – | –

Second part, led by results:

Row | IC50 (MCF7) [µM] | IC50 (A549) [µM] | IC50 (K562) [µM] | Activity (DNA [1]) | Activity (DNA [2]) [%] | ΔTm (DNA [3]) [°C] | IC50 (Bel-7402) [µM] | Activity (DNA [4]) | IC50 (HL-60) [µM] | Compound | Activity [5] [%] | Activity [6] [%] | Activity [7] [%] | Activity [8] [%] | Activity [9] [%]
10 | > 100 | > 100 | > 100 | Active | 13 | 2 | > 100 | 2.68 ×10² /M | > 100 | O=c1oc2cc(OCCN3CCOCC3)ccc2c(-c2ccc(OCCN3CCOCC3)cc2)c1-c1ccccc1 | – | – | – | – | –
11 | > 100 | > 100 | > 100 | – | – | – | – | – | – | COc1ccc2c(-c3ccc(O)cc3)c(-c3ccccc3)c(=O)oc2c1 | – | – | – | – | –
12 | 68.8 | 45.2 | 41.9 | – | – | – | – | – | – | CCN(CC)CCOc1ccc(-c2c(-c3ccc(OCCN(CC)CC)cc3)c3ccc(OCCN(CC)CC)cc3oc2=O)cc1 | – | – | – | – | –
13 | 7.9 | 8.31 | 3.79 | – | – | – | 8.04 | – | 3.98 | CCN(CC)CCOc1ccc(-c2c(-c3ccccc3)c(=O)oc3cc(OCCN(CC)CC)ccc23)cc1 | -3.1 | 42.2 | 12.2 | 3.2 | 20.6
14 | 76.7 | 60.8 | 88.8 | – | – | – | – | – | – | CCN(CC)CCOc1ccc(-c2c(-c3ccccc3)c(=O)oc3cc(OC)ccc23)cc1 | – | – | – | – | –
15 | 11.4 | 6.64 | 2.91 | Active | 23 | 4.3 | 8.19 | 4.21 ×10³ /M | 5.28 | O=c1oc2cc(OCCN3CCCCC3)ccc2c(-c2ccc(OCCN3CCCCC3)cc2)c1-c1ccccc1 | -8 | 39.2 | 7.4 | -2.6 | 14.2
16 | > 100 | > 100 | > 100 | – | – | – | – | – | – | CCN(CC)CCOc1ccc2c(-c3ccc(O)cc3)c(-c3ccccc3)c(=O)oc2c1 | – | – | – | – | –
17 | 12.3 | 6.31 | 4.58 | – | – | – | 8.66 | – | 5.93 | O=c1oc2cc(OCCN3CCCC3)ccc2c(-c2ccc(OCCN3CCCC3)cc2)c1-c1ccccc1 | -5.1 | 36.1 | 10.1 | -6.7 | 18.2
18 | 29.6 | 23.4 | 19.6 | Active | 12 | 3.2 | – | 3.12 ×10³ /M | – | COc1ccc2c(-c3ccc(OCCN4CCCCC4)cc3)c(-c3ccccc3)c(=O)oc2c1 | – | – | – | – | –
19 | > 100 | 89.8 | 93.3 | – | – | – | – | – | – | COc1ccc2c(-c3ccc(OCCN4CCCC4)cc3)c(-c3ccccc3)c(=O)oc2c1 | – | – | – | – | –
20 | > 100 | > 100 | > 100 | – | – | – | – | – | – | COc1ccc2c(-c3ccc(OCCN4CCOCC4)cc3)c(-c3ccccc3)c(=O)oc2c1 | – | – | – | – | –
